The text below walks through data of ChEMBL document CHEMBL1142195, “A novel nonnucleoside analogue that inhibits human immunodeficiency virus type 1 isolates resistant to current nonnucleoside reverse transcriptase inhibitors” (Antimicrob Agents Chemother, 2007).

For orientation: bioavailability means the share of a dose that reaches the circulation, judged against a reference dose that is usually intravenous. In general, EC50 refers to the midpoint of the concentration-response curve. Usually Tmax stands for the time at which the peak concentration occurs. Broadly, the half-life is the time needed for the level to fall by half in the phase considered. Read a low half-life as fast loss. The term AUC denotes the area under the concentration-time curve, a measure of exposure. Lower therefore signals less exposure.

Active and inactive are the calls of the source.

Data set [1] is described as follows: Bioavailability in dog at 20 mg/kg, po. The data set is classed as ADME, organism-based, Canis lupus familiaris. To be noted: in vivo. The method in brief: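 Dogs given 10 mg/kg i.v. or 20 mg/kg p.o., n = 3 per time point. Plasma sampled predose through 24 h. Bioavailability = (oral AUC0-∞/intravenous AUC0-∞) × 100.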
For the next data set, the system named is Hepatitis B virus. The data set can be described thus: Inhibition of hepatitis B virus replication. The format is functional, organism-based.
Data set [2] deals with Human immunodeficiency virus 1. The data set can be described thus: Inhibition of wild type clade B HIV1 NL4-3. The data set is classed as functional, organism-based. The method in brief:
(§1)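 Single-round assay in HeLa-JC53 cells (15,000/well) using VSV-G-pseudotyped pNL4-3.Luc.R−E−-derived virus at MOI 0.03. Compounds serially diluted 1:4 in DMSO then medium (2% FBS; final DMSO 0.2%). Incubated 48 h at 37°C in 5% CO2. Luciferase chemiluminescence read-out; EC50 determined.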

Data set [3] has as its system Human immunodeficiency virus 1. Kind of data set: Inhibition of non-B HIV1 isolates (clades A, AC, C, D and F). The data set is classed as functional, organism-based.
Data set [4] has as its target DNA polymerase beta (Homo sapiens) (UniProt P06746). The data set can be described thus: Inhibition of human DNA polymerase beta upto 45 uM.
The subject of data set [5] is Human immunodeficiency virus 1. Kind of data set: Antiviral activity against HIV1 isolate with RT K103N-V108I-P225H mutation. The format is functional, organism-based. The method, boiled down:
(§2)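 VSV-G-pseudotyped pNL4-3.Luc.R−E− molecular clones carrying the RT mutations, single-round infection of HeLa-JC53 cells (15,000/well) at MOI 0.03. Compounds serially diluted 1:4 in DMSO then in phenol red-free DMEM with 2% FBS, final DMSO 0.2%. Incubated 48 h at 37°C, 5% CO2. Luciferase read-out by chemiluminescence gives the EC50. Fold change is relative to wt virus, mean of two tests.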

In data set [6] the test system is Human immunodeficiency virus 1. The data set can be described thus: Antiviral activity against wild type HIV1 NL4-3 in Hela-JC53 cells in the presence of 30% human serum after 48 hrs. The format is functional, organism-based. To be noted: Human immunodeficiency virus 1, NL4-3, Hela-JC53, 48 h. The method in brief:
(§3)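 HeLa-JC53 cells (1.5 × 10^4) infected with VSV-G-pseudotyped NL4-3.Luci.R−E− reporter virus at MOI 0.03, with 1:4 serial compound dilutions. Heat-inactivated human serum added to final 0–50% on a basal 2% FBS medium. Incubated 48 h at 37°C in 5% CO2. Luciferase read-out; EC50 by nonlinear regression.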

Data set [7] has as its system Human immunodeficiency virus 1. Kind of data set: Antiviral activity against wild type HIV1 NL4-3 in Hela-JC53 cells after 48 hrs. The data set is classed as functional, organism-based. To be noted: Human immunodeficiency virus 1, NL4-3, Hela-JC53, 48 h. The method, boiled down: as §1
Data set [8] relates to Human immunodeficiency virus 1. The data set can be described thus: Antiviral activity against HIV1 isolate with RT K103N-K101Q-P225H mutation. The format is functional, organism-based. The method, boiled down: as §2
Data set [9] has as its system Human immunodeficiency virus 1. Kind of data set: Antiviral activity against HIV1 isolate with RT K103N-V108I-A98G mutation. The format is functional, organism-based. The method, boiled down:
as §2

Data set [10] has as its system Human immunodeficiency virus 1. Kind of data set: Antiviral activity against HIV1 isolate with RT Y181C mutation. The data set is classed as functional, organism-based. The method, boiled down:
as §2

Data set [11] relates to Human immunodeficiency virus 1. Kind of data set: Antiviral activity against wild type HIV1. The data set is classed as functional, organism-based.
The subject of data set [12] is Human immunodeficiency virus 1. Kind of data set: Antiviral activity against HIV1 isolate with RT F227L mutation in Hela-JC-53 cells. The format is functional.
Data set [13] concerns Human immunodeficiency virus 1. The data set can be described thus: Antiviral activity against HIV1 isolate with RT T369I mutation in Hela-JC-53 cells. The data set is classed as functional.
Data set [14] has as its system Human immunodeficiency virus 1. The data set can be described thus: Antiviral activity against HIV1 isolate with RT V106I, Y181C mutation in Hela-JC-53 cells. The format is functional.
Data set [15] relates to Human immunodeficiency virus 1. The data set can be described thus: Antiviral activity against HIV1 isolate with RT V106I, D123G, Y181C, F227L, T369I mutation in Hela-JC-53 cells. The data set is classed as functional.
The test system of data set [16] is Human immunodeficiency virus 1. Kind of data set: Antiviral activity against wild type HIV1 NL4-3 in Hela-JC53 cells in the presence of 50% human serum after 48 hrs. The format is functional, organism-based. To be noted: Human immunodeficiency virus 1, NL4-3, Hela-JC53, 48 h. The method, boiled down:
as §3

A short description of data set [17]: Tmax in dog at 10 mg/kg, iv. The format is ADME, organism-based, Canis lupus familiaris. Also noted: dose 10 mg/kg, route intravenous. To be noted: in vivo.
Data set [18] in a line: Half life in dog at 10 mg/kg, iv. The format is ADME, organism-based, Canis lupus familiaris. Also noted: dose 10 mg/kg, route intravenous. To be noted: in vivo.
A short description of data set [19]: AUC in dog at 10 mg/kg, iv. The format is ADME, organism-based, Canis lupus familiaris. Also noted: dose 10 mg/kg, route intravenous. To be noted: plasma.
The test system of data set [20] is Human immunodeficiency virus 1. Kind of data set: Antiviral activity against HIV1 isolate with RT Y188L mutation. The format is functional, organism-based. The method in brief:
as §2

The subject of data set [21] is Human immunodeficiency virus 1. Kind of data set: Antiviral activity against HIV1 isolate with RT 103N, 238N mutation relative to wild type. The format is functional. The method in brief: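 Mutant RT clones built in pNL4-3.Luc.R−E− reporter, VSV-G-pseudotyped, single-round infection of HeLa-JC53 cells (15,000/well, MOI 0.03) with 1:4 serial compound dilutions in DMEM (phenol red-free), 2% FBS, 0.2% final DMSO; 48 h at 37°C, 5% CO2; luciferase chemiluminescence read-out. Fold change in EC50 relative to wild-type virus; mean of two tests.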

Molecule `NS(=O)(=O)c1ccc(NC(=O)CSc2nnc(Br)n2-c2ccc(C3CC3)c3ccccc23)c(Cl)c1` gave a bioavailability in [1] of 47.1%. Besides, the result (with Hepatitis B virus; in data set [4]) was inactive. For the same molecule, the result in [2] and in [3] was Active. Besides, the EC50 in data set [5] is 0.15 nM; in data set [6], 8.6 nM; in data set [7] it was 0.6 nM; in data set [8], 0.11 nM; in data set [9] it was 0.24 nM; in data set [10] it was 0.23 nM. Moreover, the EC50 in data set [11] turned out to be 0.14 nM; in data set [16], 13 nM; in data set [20] it was 0.81 nM. The Fold change in data set [12] was determined as 0.7; in data set [13], 1.3; in data set [14], 5.4; in data set [15], 31.2. Moreover, the Tmax in data set [17] worked out at 0.28 h. The same molecule gave a half-life in data set [18] of 2.89 h. The molecule also came in with an exposure (AUC) in data set [19] of 20900 ng·h/mL.

Consider `Cc1ccnc2c1NC(=O)c1cccnc1N2C1CC1` [NEVIRAPINE], for which the Fold change in data set [21] is reported as more than 100.
